Our source for the IC50, Selectivity ratio and inhibition values is ChEMBL document CHEMBL1142706, “Synthesis and evaluation of (pyridylmethylene)tetrahydronaphthalenes/-indanes and structurally modified derivatives: potent and selective inhibitors of aldosterone synthase” (J Med Chem, 2005).

Data set [1] concerns the target T1, Cytochrome P450 11B2, mitochondrial (Homo sapiens, UniProt P19099).
T1 sequence (P19099 whole entry): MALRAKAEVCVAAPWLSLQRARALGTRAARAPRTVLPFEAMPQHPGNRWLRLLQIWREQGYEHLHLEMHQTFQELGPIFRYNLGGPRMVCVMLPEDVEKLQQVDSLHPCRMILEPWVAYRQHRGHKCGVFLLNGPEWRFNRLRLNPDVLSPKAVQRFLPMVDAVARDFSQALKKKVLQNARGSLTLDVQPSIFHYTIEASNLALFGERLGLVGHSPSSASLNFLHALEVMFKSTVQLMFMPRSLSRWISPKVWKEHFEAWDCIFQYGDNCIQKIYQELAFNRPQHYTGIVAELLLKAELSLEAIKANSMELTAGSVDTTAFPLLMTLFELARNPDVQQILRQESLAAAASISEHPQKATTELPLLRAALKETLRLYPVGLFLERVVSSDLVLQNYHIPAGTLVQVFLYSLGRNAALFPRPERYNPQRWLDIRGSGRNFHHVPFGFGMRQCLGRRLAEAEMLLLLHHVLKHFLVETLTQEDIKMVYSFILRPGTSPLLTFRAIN
The experiment in a line: In vitro inhibitory concentration against human CYP11B2 expressed in V79MZh hamster fibroblasts incubated with 100 nM of substrate deoxy-corticosterone in presence of the compound. A digest of the protocol:
(§1)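 Intact V79 MZh hamster fibroblasts expressing human CYP11B1 or CYP11B2, incubated with [4-14C]-11-deoxycorticosterone (100 nM) and inhibitor at no fewer than three concentrations to give IC50. Stopped with ethyl acetate, shaken, centrifuged (10 000g, 2 min); steroids in organic phase analysed by HPTLC/phosphoimager. Mean of four determinations, standard deviation less than 5%.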

Data set [2] deals with T2, Cytochrome P450 11B1, mitochondrial (Homo sapiens, UniProt P15538).
T2 sequence (P15538 whole entry): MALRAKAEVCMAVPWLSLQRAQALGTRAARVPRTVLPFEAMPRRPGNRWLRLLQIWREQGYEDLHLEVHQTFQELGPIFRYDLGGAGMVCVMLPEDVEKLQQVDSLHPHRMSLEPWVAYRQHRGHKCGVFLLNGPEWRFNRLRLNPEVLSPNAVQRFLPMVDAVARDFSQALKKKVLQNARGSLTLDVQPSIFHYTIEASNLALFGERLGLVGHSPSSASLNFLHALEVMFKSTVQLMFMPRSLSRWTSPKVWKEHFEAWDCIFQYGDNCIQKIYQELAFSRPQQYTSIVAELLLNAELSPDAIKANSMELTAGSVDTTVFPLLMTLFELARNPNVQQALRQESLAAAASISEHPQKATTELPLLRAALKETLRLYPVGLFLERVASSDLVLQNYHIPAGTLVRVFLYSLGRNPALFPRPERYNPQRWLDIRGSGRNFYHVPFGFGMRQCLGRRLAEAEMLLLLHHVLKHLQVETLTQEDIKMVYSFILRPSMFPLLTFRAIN
Briefly: (§2) In vitro inhibitory concentration against human CYP11B1 expressed in V79 MZh hamster fibroblasts incubated with 100 nM of substrate deoxy-corticosterone in presence of the compound.

The next data set addresses T3, Aromatase (Homo sapiens, UniProt P11511).
T3 sequence (P11511 whole entry): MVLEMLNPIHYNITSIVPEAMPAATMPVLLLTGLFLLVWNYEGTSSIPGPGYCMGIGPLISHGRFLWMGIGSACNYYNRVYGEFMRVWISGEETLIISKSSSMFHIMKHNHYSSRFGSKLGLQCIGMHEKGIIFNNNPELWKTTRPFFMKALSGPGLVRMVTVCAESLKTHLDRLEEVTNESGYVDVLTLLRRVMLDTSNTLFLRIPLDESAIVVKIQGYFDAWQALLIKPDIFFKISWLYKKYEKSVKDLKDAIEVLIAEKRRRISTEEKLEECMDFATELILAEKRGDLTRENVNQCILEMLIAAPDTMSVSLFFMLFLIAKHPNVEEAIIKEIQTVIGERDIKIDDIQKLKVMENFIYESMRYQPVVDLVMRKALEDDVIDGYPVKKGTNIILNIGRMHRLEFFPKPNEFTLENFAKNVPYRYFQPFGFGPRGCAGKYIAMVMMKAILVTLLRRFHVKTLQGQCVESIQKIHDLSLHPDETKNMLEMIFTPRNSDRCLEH
The experiment in a line: In vitro inhibitory concentration against human placental CYP19 incubated with 500 nM of substrate androstenedione in presence of the compound.

A further data set is filed under the species Homo sapiens. The experiment in a line: In vitro IC50 ratio against human CYP11B1 to that of human CYP11B2. In short, it runs like this: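 IC50 ratio from V79 MZh hamster fibroblasts expressing human CYP11B1 or CYP11B2, each incubated with [4-14C]-11-deoxycorticosterone (100 nM) and inhibitor at no fewer than three concentrations; steroids extracted into ethyl acetate and quantified by HPTLC with phosphoimaging.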

Data set [3] addresses T1, Cytochrome P450 11B2, mitochondrial. Briefly: In vitro inhibition of human CYP11B2 expressed in Schizosaccharomyces pombe incubated with 100 nM of substrate deoxy-corticosterone in presence of 500 nM of compound.
Another data set deals with CYP11B2 (Homo sapiens). The experiment in a line: In vitro inhibitory concentration against human CYP11B2 expressed in V79 MZh hamster fibroblasts incubated with 100 nM of substrate deoxy-corticosterone in presence of the compound. Particulars: V79 MZh hamster fibroblasts expressing human CYP11B2, probe deoxy-corticosterone.
The target of a further data set is T4, CYP11B1 (Homo sapiens, UniProt P15538).
T4 sequence (P15538 whole entry): T2 sequence (P15538 whole entry)
Described as §2. Particulars: human, V79 MZh hamster fibroblasts expressing human CYP11B1, probe deoxy-corticosterone.

The next data set has as its target T5, CYP17 (Homo sapiens, UniProt P05093).
T5 sequence (P05093 whole entry): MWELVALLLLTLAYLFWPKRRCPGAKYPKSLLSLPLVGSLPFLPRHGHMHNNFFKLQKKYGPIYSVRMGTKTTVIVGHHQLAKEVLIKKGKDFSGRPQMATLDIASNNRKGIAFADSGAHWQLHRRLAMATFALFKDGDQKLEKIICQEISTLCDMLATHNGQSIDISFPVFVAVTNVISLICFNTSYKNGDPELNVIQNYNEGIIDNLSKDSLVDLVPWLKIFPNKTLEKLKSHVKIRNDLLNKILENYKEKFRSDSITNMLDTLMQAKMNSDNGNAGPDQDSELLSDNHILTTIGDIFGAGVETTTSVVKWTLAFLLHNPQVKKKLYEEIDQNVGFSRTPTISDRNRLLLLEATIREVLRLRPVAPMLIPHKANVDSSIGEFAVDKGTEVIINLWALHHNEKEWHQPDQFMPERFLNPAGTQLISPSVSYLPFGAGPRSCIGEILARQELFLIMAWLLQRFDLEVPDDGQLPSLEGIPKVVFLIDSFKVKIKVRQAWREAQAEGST
Briefly: In vitro inhibition of human CYP17 expressed in Escherichia coli incubated with 2.5 uM of substrate progesterone in presence of 2.5 uM of compound. As to conditions: probe progesterone.

Data set [4] addresses T1, Cytochrome P450 11B2, mitochondrial. The experiment in a line: In vitro inhibitory concentration against human CYP11B2 expressed in V79 MZh hamster fibroblasts incubated with 100 nM of substrate deoxy-corticosterone in presence of the compound. A digest of the protocol: as §1

As to `C(=C1/CCCc2ccccc21)/c1ccncc1`, the values for the IC50 (in [1]; in data set [2]; on Aromatase) were 15 nM, 143 nM and 650 nM, respectively. Moreover, the Selectivity ratio in the data set listed under Homo sapiens worked out at 2. The inhibition (in general, the drop in the measured response relative to a control, in per cent) at 0.5 µM in data set [3] is 54%.

In the case of `Fc1ccc2c(c1)CC/C2=C/c1cccc2cnccc12`, the IC50 (as a rule, the concentration that inhibits the measured activity by half) came to 65 nM in data set [1] and 26 nM with CYP11B2 (Homo sapiens). For the same compound, in the data set listed under Homo sapiens, the Selectivity ratio is 14.4.

On to `Fc1ccc2c(c1)CC/C2=C/c1ccncc1`, for which the figures for the IC50 in data set [1] and in data set [2] were 29 nM and 34 nM, respectively. Besides, in the data set filed under Homo sapiens, the Selectivity ratio came to 7.6.

With `Fc1ccc2c(c1)CC/C2=C\c1ccncc1`, the half-inhibitory concentration (IC50) was 15 nM in [1] and 1100 nM in data set [2]. Also, in the data set listed under Homo sapiens, the Selectivity ratio was 0.3.

As to `Fc1ccc2c(c1)CC/C2=C\c1cccc2cnccc12`, the figures for the IC50 (in data set [1]; on CYP11B1) were 57 nM and 58 nM, respectively. The Selectivity ratio in the data set filed under Homo sapiens came out at 19.5.

For the compound `Cc1ccc2c(c1)/C(=C\c1cccnc1)CC2`, the IC50 on Aromatase came out at 4600 nM. Besides, the inhibition at 2.5 µM on CYP17 came out at 2%. The inhibition at 0.5 µM in data set [3] was 43%.

In the case of `Brc1ccc2c(c1)CC/C2=C/c1ccncc1`, the values for the IC50 (in data set [1]; in [2]; at Aromatase) were 56 nM, 484 nM and 3400 nM, respectively. Besides, in the data set filed under Homo sapiens, the Selectivity ratio worked out at 1.8. Besides, in data set [3], the inhibition at 0.5 µM stood at 40%.

Turning to `C(=C1/CCc2cc(OCc3ccccc3)ccc21)/c1cccnc1`, on Aromatase, the IC50 is over 36000 nM. The inhibition at 2.5 µM on CYP17 was 1%. The inhibition at 0.5 µM in data set [3] is 0%.

In the case of `C(=C1\CCc2ccccc21)/c1ccncc1`, the IC50 in data set [1] is 18 nM; in [2] it was 931 nM. Also, the Selectivity ratio in the data set listed under Homo sapiens was 1.4.

`COc1cc2c(cc1OC)/C(=C/c1cccnc1)CCC2`: at Aromatase, the half-maximal inhibitory concentration (IC50) amounted to 980 nM. Besides, the inhibition at 2.5 µM on CYP17 turned out to be 6%. For the same compound, the inhibition at 0.5 µM in data set [3] stood at 5%.

On to `CC1C/C(=C/c2cccnc2)c2ccccc21` (stereo unspecified), for which the IC50 in [4] was 41 nM; at Aromatase, 2800 nM. Further, the inhibition at 0.5 µM in data set [3] was 15%.

Turning to `C(=C1\CCc2ccccc21)/c1cccnc1`, the IC50 in data set [1] came to 92 nM; in data set [2] it was 87 nM; on Aromatase, 3550 nM. Further, the Selectivity ratio in the data set listed under Homo sapiens is 0.9. For the same compound, the inhibition at 2.5 µM at CYP17 was found to be 33%. Besides, in [3], the inhibition at 0.5 µM is 83%.

As for `C/C(=C1/CCc2cc(F)ccc21)c1cccnc1`, the IC50 in [2] is 96 nM. Moreover, in the data set filed under Homo sapiens, the Selectivity ratio came out at 1.7. Further, the inhibition at 0.5 µM in [3] stood at 67%.

For `Fc1ccc2c(c1)CC/C2=C\c1cncnc1`, the IC50 is 27 nM in [1] and 3180 nM at CYP11B1. The Selectivity ratio in the data set listed under Homo sapiens is 118.

Take `Brc1ccc2c(c1)CC/C2=C\c1ccncc1`: the values for the IC50 (in data set [1]; in data set [2]; on Aromatase) were 24 nM, 2640 nM and over 36000 nM, respectively. The Selectivity ratio in the data set filed under Homo sapiens came out at 0.4.

Consider `C(=C1/CCc2ccccc21)/c1cccnc1`, for which the IC50 in [4] came to 11 nM. In addition, in the data set filed under Homo sapiens, the Selectivity ratio came out at 80.7. Moreover, at CYP17, the inhibition at 2.5 µM worked out at 14%.

For the compound `Clc1ccc2c(c1)CC/C2=C\c1ccncc1`, the IC50 in data set [1] and in data set [2] was 1520 nM in each case.

`COc1ccc2c(c1)/C(=C/c1cccnc1)CC2`: the IC50 at Aromatase is 6360 nM. The inhibition at 2.5 µM on CYP17 is 5%. Besides, in data set [3], the inhibition at 0.5 µM came out at 29%.
